For orientation: MIC means the smallest concentration in the dilution series that meets the test's criterion for growth inhibition.

What all share (format): functional
In experiment [1] the test system is Staphylococcus aureus. As to the kind of experiment: Antibacterial activity against methicillin-resistant Staphylococcus aureus ATCC 43300 at 5 ug/disk after 24 hrs by disk diffusion method. To be noted: ATCC 43300, 24 h, read-out: DIZ. For orientation: Agar diffusion results depend on both activity and mobility in agar.
Experiment [2] has as its system Staphylococcus aureus. As to the kind of experiment: Antibacterial activity against methicillin-resistant Staphylococcus aureus ATCC 43300 at 10 mg/ml after 24 hrs by disk diffusion method. The settings on record: for zone of inhibition at 10000 µg/mL: ATCC 43300, 24 h, read-out: DIZ. The procedure, abridged:
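Disk diffusion. Pure compounds were diluted to 10 mg/mL in DMSO, and 50 μL was loaded onto 6 mm sterile paper disks. Disks were placed on agar seeded with bacterial suspension (0.5 McFarland, (1−2) × 10^8 CFU/mL), with solvent as negative control. Incubation was 37 °C, 24 h, aerobic. Inhibition-zone diameter was measured including the disk. Done in triplicate.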

Experiment [3] concerns Staphylococcus aureus. Nature of the experiment: Ratio of MIC for methicillin-sensitive Staphylococcus aureus in dark to MIC for methicillin-sensitive Staphylococcus aureus in presence of UVA irradiation.
The test system of experiment [4] is Staphylococcus aureus. Nature of the experiment: Antibacterial activity against methicillin-resistant Staphylococcus aureus ATCC 43300 after 24 hrs by microdilution method. The settings on record: ATCC 43300, 24 h. The procedure, abridged: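 Broth microdilution in 96-well plates. DMSO stocks (50 mg/mL) were serially diluted in Mueller-Hinton broth to final 2.5 mg/mL–4.9 μg/mL. Inoculum was 0.5 McFarland, (1−2) × 10^8 CFU/mL. Controls were sterility, DMSO/inoculum negative and vancomycin positive. Incubation was 37 °C, 24 h, aerobic. MIC was the lowest concentration with no visible growth. Run twice in triplicate.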
For orientation: In broth dilution the organism is exposed to a series of concentrations in liquid medium.

≈ marks a conversion by molar mass, not a printed value. Calls of active or inactive are those of the source.

`CN[C@H](CC(C)C)C(=O)N[C@H]1C(=O)N[C@@H](CC(N)=O)C(=O)N[C@H]2C(=O)N[C@H]3C(=O)N[C@H](C(=O)N[C@H](C(=O)O)c4cc(O)cc(O)c4-c4cc3ccc4O)[C@H](O)c3ccc(c(Cl)c3)Oc3cc2cc(c3O[C@@H]2O[C@H](CO)[C@@H](O)[C@H](O)[C@H]2O[C@H]2C[C@](C)(N)[C@H](O)[C@H](C)O2)Oc2ccc(cc2Cl)[C@H]1O` [VANCOMYCIN]: the zone of inhibition at 5 µg/disc with Staphylococcus aureus [1] stood at 15.5 mm. As for `C=Cc1c(C)c(O)cc2c1CCc1c-2ccc(O)c1C`, in the experiment with Staphylococcus aureus [2], the “diameter of the inhibition zone (DIZ)” value is “inactive”. As for `C=Cc1c(C)c(O)cc2ccc3c(C)c(O)ccc3c12`, the “diameter of the inhibition zone (DIZ)” value with Staphylococcus aureus [2] is “inactive”.

Turning to `C=Cc1cc(O)cc2c1-c1ccc(O)c(C)c1CC2` [EFFUSOL], the Ratio in the experiment with Staphylococcus aureus [3] stood at 16.

For `C=Cc1c(C)c(O)cc2c1-c1ccc(OC)c(CO)c1CC2`, inhibition of growth against Staphylococcus aureus [4] (MIC) required 100 µg/mL (≈ 337 µM). Also, the zone of inhibition at 10000 µg/mL in the experiment with Staphylococcus aureus [2] is 7 mm. On to `C=Cc1cc2c(ccc3c(C)c(O)ccc32)cc1C`, for which, in the experiment with Staphylococcus aureus [2], the “diameter of the inhibition zone (DIZ)” value is “inactive”.

Consider `C=CC1=C(C)C(=O)C=C2c3ccc(O)c(C)c3CC[C@]21O`, for which the minimal inhibitory concentration (MIC) against Staphylococcus aureus [4] is 12.5 µg/mL (≈ 44.3 µM). The zone of inhibition at 10000 µg/mL in the experiment on Staphylococcus aureus [2] was determined as 12 mm. In the same order, the values of `C=Cc1c(C)c(O)cc2c1ccc1c(C)c(O)ccc12` are 25 µg/mL (≈ 94.6 µM) and 10 mm. As to `Cc1cc2ccc3c(C)c(O)ccc3c2cc1[C@@H]1CC=Cc2c3c(c(C)c(O)c21)CCc1c-3ccc(O)c1C`, in the experiment with Staphylococcus aureus [2], the “diameter of the inhibition zone (DIZ)” value is “inactive”. On the same count and under the same terms, with `C=Cc1cc2c(cc1C)CCc1c-2ccc(O)c1C` the entry was “inactive”. In the experiment on Staphylococcus aureus [4], `C=Cc1c(C)c(O)cc2c1-c1ccc(O)c(C)c1CC2` showed a minimal inhibitory concentration (MIC) of 25 µg/mL (≈ 93.9 µM). In the experiment with Staphylococcus aureus [2], the zone of inhibition at 10000 µg/mL was determined as 12 mm. Further, in the experiment on Staphylococcus aureus [3], the Ratio is 2. `COC(C)c1cc(O)c(C)c2c1-c1ccc(O)c(C)c1CC2` (racemic): the “diameter of the inhibition zone (DIZ)” value with Staphylococcus aureus [2] was “inactive”. On the same count and under the same terms, with `COc1cc(-c2cc(=O)c3c(O)cc(O)cc3o2)ccc1O` the entry was “inactive”; with `C=C[C@@]1(C)C(=O)C2=C(C[C@H]1O)c1ccc(O)c(C)c1CC2`, “inactive”.

For the origin of these results see ChEMBL document CHEMBL4002557, “Phenanthrenes from Juncus inflexus with Antimicrobial Activity against Methicillin-Resistant Staphylococcus aureus” (2016).
